Converted amounts (≈) assume the structure as drawn.
Legend:
Escherichia coli [1] = experiment: Antibacterial activity against wild-type Escherichia coli MC4100 by microbroth dilution susceptibility assay; type: functional
Summary of the method: (§1)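 MIC determined by standard broth microdilution following CLSI (formerly NCCLS) guidelines. Value is the lowest concentration inhibiting bacterial growth.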

Escherichia coli [2] = experiment: Antibacterial activity against TolC knock-out Escherichia coli by microbroth dilution susceptibility assay; type: functional; summary of the method: as §1
Enterococcus faecalis = experiment: Antibacterial activity against Enterococcus faecalis MGH-2 by microbroth dilution susceptibility assay; type: functional; summary of the method: as §1
Staphylococcus aureus = experiment: Antibacterial activity against Staphylococcus aureus 29213 by microbroth dilution susceptibility assay; type: functional; summary of the method: as §1
Streptococcus pyogenes = experiment: Antibacterial activity against Streptococcus pyogenes C203 by microbroth dilution susceptibility assay; type: functional; summary of the method: as §1
[3] = Inhibition of Escherichia coli DNA gyrase

Compound | MIC (Escherichia coli [1]) | MIC (Escherichia coli [2]) | MIC (Enterococcus faecalis) | MIC (Staphylococcus aureus) | MIC (Streptococcus pyogenes) | IC50 [3]
Cc1c(N2CCC(N)C2)c(F)cc2c(=O)n(N)c(=O)n(C3CC3)c12 (stereo unspecified) | 1 µg/mL (≈ 3 µM) | 0.25 µg/mL (≈ 0.75 µM) | 8 µg/mL (≈ 24 µM) | 8 µg/mL (≈ 24 µM) | 1 µg/mL (≈ 3 µM) | 200 nM
Cc1c(N2CC[C@@H]([C@H](C)N)C2)c(F)cc2c(=O)n(N)c(=O)n(C3CC3)c12 | 0.5 µg/mL (≈ 1.38 µM) | 0.03 µg/mL (≈ 0.083 µM) | 0.06 µg/mL (≈ 0.166 µM) | 0.13 µg/mL (≈ 0.36 µM) | 0.015 µg/mL (≈ 0.0415 µM) | 200 nM
Cc1c(N2CCC(CN)C2)c(F)cc2c(=O)n(N)c(=O)n(C3CC3)c12 (stereo unspecified) | 2 µg/mL (≈ 5.76 µM) | 0.13 µg/mL (≈ 0.374 µM) | 0.5 µg/mL (≈ 1.44 µM) | 0.5 µg/mL (≈ 1.44 µM) | 0.06 µg/mL (≈ 0.173 µM) | 400 nM
Cc1c(N2CC[C@H]([C@H](C)N)C2)c(F)cc2c(=O)n(N)c(=O)n(C3CC3)c12 | 4 µg/mL (≈ 11.1 µM) | 0.13 µg/mL (≈ 0.36 µM) | 2 µg/mL (≈ 5.53 µM) | 2 µg/mL (≈ 5.53 µM) | 0.5 µg/mL (≈ 1.38 µM) | 600 nM
CN[C@@H](C)[C@@H]1CCN(c2c(F)cc3c(=O)n(N)c(=O)n(C4CC4)c3c2C)C1 | 4 µg/mL (≈ 10.7 µM) | 0.03 µg/mL (≈ 0.0799 µM) | 0.13 µg/mL (≈ 0.346 µM) | 0.5 µg/mL (≈ 1.33 µM) | 0.015 µg/mL (≈ 0.04 µM) | 200 nM
Cc1c(N2CCC(C(C)N)C2)c(F)cc2c(=O)n(N)c(=O)n(C3CC3)c12 (stereo unspecified) | 4 µg/mL (≈ 11.1 µM) | 0.25 µg/mL (≈ 0.692 µM) | 1 µg/mL (≈ 2.77 µM) | 0.5 µg/mL (≈ 1.38 µM) | 0.03 µg/mL (≈ 0.083 µM) | 600 nM
CCN[C@@H](C)[C@@H]1CCN(c2c(F)cc3c(=O)n(N)c(=O)n(C4CC4)c3c2C)C1 | 8 µg/mL (≈ 20.5 µM) | 0.13 µg/mL (≈ 0.334 µM) | 0.25 µg/mL (≈ 0.642 µM) | 0.5 µg/mL (≈ 1.28 µM) | 0.13 µg/mL (≈ 0.334 µM) | 900 nM
Cc1c(N2CC[C@H]([C@@H](C)N)C2)c(F)cc2c(=O)n(N)c(=O)n(C3CC3)c12 | 2 µg/mL (≈ 5.53 µM) | 0.13 µg/mL (≈ 0.36 µM) | 0.25 µg/mL (≈ 0.692 µM) | 1 µg/mL (≈ 2.77 µM) | 0.25 µg/mL (≈ 0.692 µM) | 800 nM
Cc1c(N2CCC(C(C)(C)N)C2)c(F)cc2c(=O)n(N)c(=O)n(C3CC3)c12 (stereo unspecified) | 16 µg/mL (≈ 42.6 µM) | 0.25 µg/mL (≈ 0.666 µM) | 2 µg/mL (≈ 5.33 µM) | 1 µg/mL (≈ 2.66 µM) | 0.125 µg/mL (≈ 0.333 µM) | 1600 nM
Cc1c(N2CCC(C3(N)CC3)C2)c(F)cc2c(=O)n(N)c(=O)n(C3CC3)c12 (stereo unspecified) | 2 µg/mL (≈ 5.36 µM) | 0.03 µg/mL (≈ 0.0803 µM) | 0.13 µg/mL (≈ 0.348 µM) | 0.25 µg/mL (≈ 0.669 µM) | 0.03 µg/mL (≈ 0.0803 µM) | 800 nM
Cc1c(N2CCC(C(N)c3ccccc3)C2)c(F)cc2c(=O)n(N)c(=O)n(C3CC3)c12 (stereo unspecified) | 4 µg/mL (≈ 9.45 µM) | 0.06 µg/mL (≈ 0.142 µM) | 0.25 µg/mL (≈ 0.59 µM) | 0.13 µg/mL (≈ 0.307 µM) | 0.03 µg/mL (≈ 0.0708 µM) | 260 nM
Cc1c(N2CCCCC2)c(F)cc2c(=O)n(N)c(=O)n(C3CC3)c12 | > 64 µg/mL | 0.25 µg/mL (≈ 0.752 µM) | 4 µg/mL (≈ 12 µM) | 4 µg/mL (≈ 12 µM) | 4 µg/mL (≈ 12 µM) | 6300 nM
Cc1c(N2CCNCC2)c(F)cc2c(=O)n(N)c(=O)n(C3CC3)c12 | 4 µg/mL (≈ 12 µM) | 1 µg/mL (≈ 3 µM) | 32 µg/mL (≈ 96 µM) | 32 µg/mL (≈ 96 µM) | 4 µg/mL (≈ 12 µM) | 3100 nM
Cc1c(N2CCCC2)c(F)cc2c(=O)n(N)c(=O)n(C3CC3)c12 | 16 µg/mL (≈ 50.3 µM) | 0.13 µg/mL (≈ 0.408 µM) | 2 µg/mL (≈ 6.28 µM) | 1 µg/mL (≈ 3.14 µM) | 1 µg/mL (≈ 3.14 µM) | 1900 nM
Cc1c(N2CC[C@@H]([C@@H](C)N)C2)c(F)cc2c(=O)n(N)c(=O)n(C3CC3)c12 | 2 µg/mL (≈ 5.53 µM) | 0.13 µg/mL (≈ 0.36 µM) | 0.5 µg/mL (≈ 1.38 µM) | 0.5 µg/mL (≈ 1.38 µM) | 0.06 µg/mL (≈ 0.166 µM) | 300 nM
CCC(N)C1CCN(c2c(F)cc3c(=O)n(N)c(=O)n(C4CC4)c3c2C)C1 (stereo unspecified) | 8 µg/mL (≈ 21.3 µM) | 0.13 µg/mL (≈ 0.346 µM) | 0.25 µg/mL (≈ 0.666 µM) | 0.5 µg/mL (≈ 1.33 µM) | 0.03 µg/mL (≈ 0.0799 µM) | 400 nM
Cc1c(N2CCC(CCN)C2)c(F)cc2c(=O)n(N)c(=O)n(C3CC3)c12 (stereo unspecified) | 16 µg/mL (≈ 44.3 µM) | 0.5 µg/mL (≈ 1.38 µM) | 4 µg/mL (≈ 11.1 µM) | 4 µg/mL (≈ 11.1 µM) | 0.125 µg/mL (≈ 0.346 µM) | 1200 nM
Cc1c(N2CCC2)c(F)cc2c(=O)n(N)c(=O)n(C3CC3)c12 | > 64 µg/mL | 2 µg/mL (≈ 6.57 µM) | 64 µg/mL (≈ 210 µM) | 32 µg/mL (≈ 105 µM) | 64 µg/mL (≈ 210 µM) | 12500 nM
O=C(O)c1cn(C2CC2)c2cc(N3CCNCC3)c(F)cc2c1=O [CIPROFLOXACIN] | – | – | 0.4 µg/mL (≈ 1.21 µM) | 0.5 µg/mL (≈ 1.51 µM) | 2 µg/mL (≈ 6.04 µM) | –
